Activity calls are given as the source filed them. The rule behind the calls is not given here.
Tests used:
[1] = target: T1, Pituitary adenylate cyclase-activating polypeptide type I receptor (Homo sapiens, UniProt P41586); assay: Displacement of [125I]PACAP27 from PAC1R expressed in HEK293f cells at 3 uM; assay type: cell-based
Target sequence in this assay (P41586 21-468 limits assumed): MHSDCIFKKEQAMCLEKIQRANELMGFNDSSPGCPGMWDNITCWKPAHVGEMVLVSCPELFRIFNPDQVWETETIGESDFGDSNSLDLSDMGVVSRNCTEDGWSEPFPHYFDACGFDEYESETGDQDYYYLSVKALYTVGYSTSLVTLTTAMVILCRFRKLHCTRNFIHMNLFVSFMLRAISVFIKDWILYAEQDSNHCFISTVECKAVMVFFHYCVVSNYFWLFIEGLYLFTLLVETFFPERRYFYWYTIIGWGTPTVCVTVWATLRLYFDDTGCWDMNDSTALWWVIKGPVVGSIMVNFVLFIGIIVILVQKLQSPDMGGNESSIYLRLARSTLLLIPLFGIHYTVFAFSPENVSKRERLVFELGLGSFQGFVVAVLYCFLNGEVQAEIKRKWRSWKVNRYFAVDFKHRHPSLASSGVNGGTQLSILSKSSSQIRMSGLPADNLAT

[2] = target: T1, Pituitary adenylate cyclase-activating polypeptide type I receptor; assay: Displacement of [125I]PACAP27 from PAC1R expressed in HEK293f cells; assay type: cell-based
Summary of the method: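 Membranes from HEK293f cells expressing PAC1R (5 lg protein) incubated with 0.2 nM ¹²⁵I-PACAP27 in 50 mM Tris–HCl pH 7.4, 5 mM MgCl₂, 20 min at 37 °C; nonspecific binding with 300 nM unlabeled PACAP38. Terminated by filtration through PEI-soaked GF/B filters, three ice-cold buffer washes, radioactivity counted; Ki reported.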

[3] = target: T2, Pituitary adenylate cyclase-activating polypeptide type I receptor (Rattus norvegicus) (UniProt P32215); assay: Antagonist activity at PAC1R in rat AR42J cells assessed as PACAP-induced calcium mobilization by FLIPR assay; assay type: functional, cell-based; settings: AR-42J
T2 sequence (whole entry): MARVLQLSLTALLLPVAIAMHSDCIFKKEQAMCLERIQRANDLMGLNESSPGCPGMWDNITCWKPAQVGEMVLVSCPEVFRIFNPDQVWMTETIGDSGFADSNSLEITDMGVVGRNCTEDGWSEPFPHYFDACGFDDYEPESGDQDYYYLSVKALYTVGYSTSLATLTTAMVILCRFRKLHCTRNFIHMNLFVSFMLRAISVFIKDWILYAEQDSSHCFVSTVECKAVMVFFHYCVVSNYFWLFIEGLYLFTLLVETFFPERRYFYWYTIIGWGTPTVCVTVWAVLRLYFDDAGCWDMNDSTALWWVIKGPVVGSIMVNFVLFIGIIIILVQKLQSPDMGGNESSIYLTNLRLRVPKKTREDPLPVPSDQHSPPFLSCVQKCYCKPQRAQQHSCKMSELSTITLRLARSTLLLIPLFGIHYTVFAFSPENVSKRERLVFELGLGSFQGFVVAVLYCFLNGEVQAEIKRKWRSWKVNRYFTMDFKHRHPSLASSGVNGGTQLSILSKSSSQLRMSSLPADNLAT
Summary of the method: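 Cells loaded with Fluo-4AM for 2 h, preincubated with compounds 30 min at room temperature, then challenged with 2 nM PACAP-27; intracellular calcium changes monitored by FLIPR; Kb calculated.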

| Activity [1] | Ki [2] | Structure (SMILES) | other results |
| --- | --- | --- | --- |
| 43% | – | O=C(N/N=C/c1ccc(OCc2ccc(C(F)(F)F)cc2)cc1)c1ccc(O)c(Cl)c1 | – |
| 36% | – | CNC(=O)c1ccc(COc2ccc(/C=N/NC(=O)c3ccc(O)c(Cl)c3)cc2OC)cc1 | – |
| – | – | COc1cc(/C=N/NC(=O)c2ccc(O)c(Cl)c2)cc(OCc2cccc(C(F)(F)F)c2)c1OC | Activity [2]: inactive |
| – | 0.185 µM | COc1cc(/C=N/NC(=O)c2ccc(O)c(Cl)c2)cc(OC)c1OCc1ccccc1 | – |
| – | 0.274 µM | O=C(N/N=C/c1cccc(COc2cccc(C(F)(F)F)c2)c1)c1ccc(O)c(Cl)c1 | – |
| – | 0.404 µM | COc1cc(/C=N/NC(=O)c2ccc(O)c(Cl)c2)ccc1OCc1cccc(C(F)(F)F)c1 | – |
| – | – | COc1cc(/C=N/NC(=O)c2ccc(O)c(Cl)c2)ccc1OCc1ccc(C(C)C)cc1 | Activity [2]: inactive |
| 22% | – | COc1cc(/C=N/NC(=O)c2ccc(O)cc2)cc(OC)c1OCc1ccc(C(C)C)cc1 | – |
| – | 0.537 µM | O=C(N/N=C/c1ccc(OCc2cccc(C(F)(F)F)c2)cc1)c1ccc(O)c(Cl)c1 | – |
| 44% | – | COc1cc(C(=O)N/N=C/c2cc(OC)c(OCc3ccc(C(C)C)cc3)c(OC)c2)ccc1O | – |
| – | 0.204 µM | COc1cc(/C=N/NC(=O)c2ccc(O)c(Cl)c2)cc(OC)c1OCc1cccc(C(F)(F)F)c1 | – |
| 43% | – | COc1cc(/C=N/NC(=O)c2ccc(O)c(Cl)c2)cc(OC)c1OCc1ccc(NC(C)=O)cc1 | – |
| – | 0.554 µM | O=C(N/N=C/c1cccc(OCc2cccc(C(F)(F)F)c2)c1)c1ccc(O)c(Cl)c1 | – |
| 55% | – | O=C(N/N=C/c1cccc2c1ccn2Cc1ccccc1)c1ccc(O)c(Cl)c1 | – |
| – | 0.167 µM | COc1cc(/C=N/NC(=O)c2ccc(O)c(Cl)c2)cc(OCc2c(C)c(C)cc(C)c2C)c1OC | – |
| 46% | – | COc1cc(CNNC(=O)c2ccc(O)c(Cl)c2)cc(OC)c1OCc1ccc(C(C)C)cc1 | – |

| Activity [1] | Ki [2] | Structure (SMILES) | other results |
| --- | --- | --- | --- |
| – | – | CC(=O)Nc1ccc(COc2ccc(/C=N/NC(=O)c3ccc(O)c(Cl)c3)cc2)cc1 | Activity [2]: inactive |
| – | – | COc1cc(/C=N/NC(=O)c2ccc3[nH]ncc3c2)cc(OC)c1OCc1ccc(C(C)C)cc1 | Activity [2]: inactive |
| – | – | COc1cc(-c2nnc(-c3ccc(O)c(Cl)c3)s2)cc(OC)c1OCc1ccc(C(C)C)cc1 | Activity [2]: inactive |
| – | 0.241 µM | O=C(N/N=C/c1cccc(COc2ccc(C(F)(F)F)cc2)c1)c1ccc(O)c(Cl)c1 | – |
| 34% | – | COc1cc(/C=N/NC(=O)c2ccc(O)c(Cl)c2)ccc1OCc1ccc(NC(C)=O)cc1 | – |
| – | 0.14 µM | COc1cc(/C=N/NC(=O)c2ccc(O)c(Cl)c2)cc(OC)c1OCc1ccc(C(F)(F)F)cc1 | – |
| 40% | – | COc1cc(C(=O)NNC(=O)c2ccc(O)c(Cl)c2)cc(OC)c1OCc1ccc(C(C)C)cc1 | – |
| – | 0.522 µM | O=C(N/N=C/c1ccc(OCc2ccccc2)cc1)c1ccc(O)c(Cl)c1 | – |
| 51% | – | O=C(N/N=C/c1cccc2c1ccn2Cc1ccc(OCc2ccccc2)cc1)c1ccc(O)c(Cl)c1 | – |
| – | 0.085 µM | O=C(N/N=C/c1cccc2c1ccn2Cc1cccc(C(F)(F)F)c1)c1ccc(O)c(Cl)c1 | – |
| 41% | – | O=C(N/N=C/c1ccc(COc2ccccc2)cc1)c1ccc(O)c(Cl)c1 | – |
| – | – | COc1cc(-c2nnc(-c3ccc(O)c(Cl)c3)o2)cc(OC)c1OCc1ccc(C(C)C)cc1 | Activity [2]: inactive |
| – | 0.152 µM | COc1cc(/C=N/NC(=O)c2ccc(O)c(Cl)c2)cc(OCc2ccc(C(C)C)cc2)c1OC | – |
| 50% | – | COc1cc(/C=N/NC(=O)c2ccc(O)c(Cl)c2)ccc1OCc1ccc(C(F)(F)F)cc1 | – |
| – | – | COc1cc(/C=N/NC(=O)c2cccc(Cl)c2)cc(OC)c1OCc1ccc(C(C)C)cc1 | Activity [2]: inactive |
| – | 0.056 µM | COc1cc(/C=N/NC(=O)c2ccc(O)c(Cl)c2)cc(OC)c1OCc1ccc(C(C)C)cc1 | Kb [3]: 0.2 µM |

— ChEMBL document CHEMBL1143199, “Discovery and SAR of hydrazide antagonists of the pituitary adenylate cyclase-activating polypeptide (PACAP) receptor type 1 (PAC1-R)” (Bioorg Med Chem Lett, 2008)
